ChEMBL document CHEMBL5046272, “Discovery of Potent, Selective, and In Vivo Efficacious AKT Kinase Protein Degraders via Structure-Activity Relationship Studies” (J Med Chem, 2022)
The source made the active and inactive calls. The rule behind the calls is not given here.

Columns and labels:
[1] = AUC in Swiss albino mouse at 75 mg/kg, ip administered as single dose measured upto 12 hrs post injection by LC-MS/MS analysis; format: ADME, organism-based; design: route intraperitoneal, dose 75 mg/kg, time <=12; conditions: in vivo
Method in brief: (§1)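 Male Swiss Albino mice, single IP dose of HCl salt in 5% DMA/5% Solutol HS-15/90% normal saline. Plasma (~60 μL) drawn from three mice per time point at 0.5, 1, 2, 4, 8 and 12 h. Samples were held below −70 °C and quantified by LC–MS/MS (LLOQ 10.18 ng/mL). Parameters come from non-compartmental analysis of mean concentrations.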

[2] = test system: MDA-MB-468; experiment: Antiproliferative activity against human MDA-MB-468 cells assessed as cell growth by measured after 5 days by IncuCyte zoom live cell analysis; format: functional; conditions: MDA-MB-468, 120 h, time 5 day
Method in brief: (§2)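 Cells grown in DMEM with 10% FBS at 37 °C, 5% CO₂. Seeded at 1–3 × 10³ cells/well in triplicate with serial compound dilutions for 5 days. Growth was taken as confluence from IncuCyte phase-contrast images of live cells. Three independent experiments.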

[3] = Toxicity in immunocompromised NU/J mouse xenografted with human PC-3 cells assessed as body weight loss at 75 mg/kg, ip administered once daily for 22 days; format: organism-based; conditions: in vivo, 528 h, time 22 day
Method in brief: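 Male NU/J nude mice, 6 weeks old, engrafted with PC-3 cells. Randomized at ~100 mm³ tumors to vehicle (n = 6) or 75 mg/kg IP once daily (n = 7) for 22 days. Body weight compared at study start and end. Unblinded.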

[4] = test system: PC-3; experiment: Antiproliferative activity against human PC-3 cells assessed as inhibition of cell growth measured after 5 days by IncuCyte zoom live cell analysis; format: functional; conditions: PC-3, 120 h, time 5 day; method in brief: as §2
[5] = Tmax in Swiss albino mouse at 75 mg/kg, ip administered as single dose measured upto 12 hrs by LC-MS/MS analysis; format: ADME, organism-based; conditions: in vivo; method in brief: as §1
[6] = Cmax in Swiss albino mouse at 75 mg/kg, ip administered as single dose measured upto 12 hrs by LC-MS/MS analysis; format: ADME, organism-based; design: route intraperitoneal, dose 75 mg/kg, time <=12; conditions: in vivo; method in brief: as §1
[7] = test system: BT-474; experiment: Inhibition of colony formation in human BT-474 cells at 0.1 to 10 uM incubated for 14 days by replacing culture medium for every 2 days by crystal violet staining based assay; format: functional, cell-based; conditions: dose 0.1-10 µM, time 14.0 day
Method in brief: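 BT474 cells cultured 14 days with compound. Medium plus compound was replaced every 2 days. Viable cells were then stained with 0.5% crystal violet.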

[8] = Drug exposure in Swiss albino mouse plasma at 75 mg/kg, ip administered as single dose measured upto 12 hrs by LC-MS/MS analysis; format: ADME, organism-based; conditions: in vivo; method in brief: as §1

In the case of Cc1ncsc1-c1ccc(CNC(=O)[C@@H]2C[C@@H](O)CN2C(=O)[C@@H](NC(=O)CCCCCCCCCCC(=O)N2CCN(CC[C@H](NC(=O)C3(N)CCN(c4ncnc5[nH]ccc45)CC3)c3ccc(Cl)cc3)CC2)C(C)(C)C)cc1, the AUC [1] is reported as 63600 ng·h/mL, the GI50 [2] is reported as 1000 nM and the Activity [3] is reported as “Non-Toxic”. It also gave a GI50 [4] of 800 nM, a Tmax [5] of 2 h and a Cmax [6] of 7 µM. The inhibition [7] was “Active” and the Activity [8] was 3.7 µM.
